Screens (PubChem BioAssay)
ABCB6 inh 2: human ABCB6 transporter inhibition. Q9NP58. K562-ABCB6 porphyrin accumulation, flow cytometry, 1 h; stronger effect = lower value. fluorescence ratio to DMSO, % at 10 µM. actives 0.19% (n = 360,000). AID 602162;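 active means fluorescence ratio to DMSO below 75%, the collection mean minus 3 SD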;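 further: signal is porphyrin accumulated inside mitochondria; 100% equals median channel fluorescence of DMSO control wells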
STAT3 activator: increases IL-6 driven STAT3 reporter signal | actives 0.91% (n = 190,000) | U3A cells, IL-6 STAT3-luciferase reporter, luminescence; 100% = signal with IL-6 EC80 alone | activation (% of control), % at 5.6 µM;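 active means activation above the screen-wide mean of compound activation plus 3 SD, cut at about 130% in these data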;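 further: 0% = background luminescence of wells with medium and substrate only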
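Test system: STAT3-luciferase reporter U3A cells; Detection: reporter luminescence signal; Times: 1 h compound pre-exposure, 6 h IL-6 stimulation, 37 °C; Benchmarks: IL-6-only high control; Also added: IL-6 stimulus at 33 ng/mL final.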
AHR activator: human AHR activation. P35869. AHR-responsive luciferase reporter cells, luminescence. activation, % at 5 µM. actives 2.5% (n = 320,000); in the data active means activation above about 47%;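 further: 0% = vehicle wells and 100% = reference agonist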
Target sequence (P35869 whole entry, looked up): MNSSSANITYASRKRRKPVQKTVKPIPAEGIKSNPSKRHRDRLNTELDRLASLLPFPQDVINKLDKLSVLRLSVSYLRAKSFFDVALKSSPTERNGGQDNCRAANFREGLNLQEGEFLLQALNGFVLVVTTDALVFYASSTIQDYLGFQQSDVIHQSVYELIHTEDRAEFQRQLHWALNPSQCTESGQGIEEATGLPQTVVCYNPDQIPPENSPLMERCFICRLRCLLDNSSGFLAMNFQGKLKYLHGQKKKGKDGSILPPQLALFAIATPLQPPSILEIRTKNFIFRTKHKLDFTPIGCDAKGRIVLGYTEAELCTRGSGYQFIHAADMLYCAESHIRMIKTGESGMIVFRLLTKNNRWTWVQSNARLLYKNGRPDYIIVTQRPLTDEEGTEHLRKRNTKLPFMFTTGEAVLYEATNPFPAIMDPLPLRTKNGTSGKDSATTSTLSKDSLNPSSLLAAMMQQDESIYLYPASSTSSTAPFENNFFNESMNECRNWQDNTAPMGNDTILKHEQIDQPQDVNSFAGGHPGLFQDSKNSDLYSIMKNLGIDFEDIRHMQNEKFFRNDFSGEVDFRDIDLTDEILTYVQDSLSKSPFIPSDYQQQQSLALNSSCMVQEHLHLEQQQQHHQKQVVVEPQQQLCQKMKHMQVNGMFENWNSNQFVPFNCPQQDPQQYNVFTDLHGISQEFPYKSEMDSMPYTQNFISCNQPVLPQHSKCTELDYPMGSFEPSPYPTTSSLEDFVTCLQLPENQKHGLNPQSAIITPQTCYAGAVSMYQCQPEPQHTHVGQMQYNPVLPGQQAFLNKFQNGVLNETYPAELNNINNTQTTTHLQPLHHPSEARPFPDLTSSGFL
GAA850 FXN act: increases GAA850 frataxin promoter reporter activity; actives 0.56% (n = 360,000); activation, % at 6 µM; AID 540364; HEK293 lucGAA850 FXN promoter luciferase reporter, 24 h; percent of 10 µM SAHA response;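 active means activation above the average of all compounds screened plus 3 SD, cutoff fixed separately per campaign, cut at about 7.5% in these data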;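 further: 0% = DMSO wells and 100% = 10 µM SAHA wells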
* = called active by the depositor; i = inactive; x = no result given. A selection: hits, their analogues and other compounds. The true share with any hit is near 3.3%.

SMILES | ABCB6 inh 2 | STAT3 activator | AHR activator | GAA850 FXN act
[O-]/[N+](=C/c1ccc(F)cc1)c1ccc(Cl)cc1 | 95.0 | 120.3 | 63.6* | 2.8
CCC(=O)Nc1ccc(OCc2nc3ccccc3s2)cc1 | 108.0 | 131.6 | 57.8* | 4.7
COc1ccccc1CNc1nc(NCc2ccccc2)nc2ccsc12 | 101.0 | x | x | -1.8
Cc1[nH]n(C(N)=S)c(=O)c1N=Nc1ccc2ccccc2c1 | 104.0 | 128.3 | x | 7.2
CCCCn1nc(NC(=O)c2cccs2)c2cc3cc(OC)ccc3nc21 | 90.0 | 85.7 | 50.0* | -3.2
O=C(/C=C/c1ccco1)NC(=S)Nc1ccccn1 | 94.0 | 104.1 | 66.0* | 6.6
CC1CCC(C(=O)NC(C(=O)NCCc2ccc(S(N)(=O)=O)cc2)C(C)C)CC1 (stereo not given) | 98.0 | x | -0.5 | 1.6
CC(=O)c1cccc(NC(=O)C2Cc3c(-c4ccc(Cl)cc4)ccnc3O2)c1 (stereo not given) | 96.0 | x | x | -0.3
Cc1nn2c(N3CCN(C)CC3)cc(C(C)(C)C)nc2c1-c1ccccc1 | 98.0 | x | -1.7 | 1.1
O=C(N/N=C/c1c[nH]c2ccc(Br)cc12)c1ccccn1 | 93.0 | 95.4 | 14.1 | 3.2
CCOC(=O)c1c(C)[nH]c(O)c1C=Nc1ccc(C(F)(F)F)cc1 | 134.0 | 89.4 | 62.5* | 0.8
C/C(=N/NC(=O)Cn1nc2ccccc2n1)c1ccc(F)cc1 | 74.0* | 112.0 | 3.5 | 1.1
CCOC(=O)C1(C)CCCN(C(=O)c2ccc3ccccc3c2)C1 (stereo not given) | 98.0 | x | x | -1.0
Nc1nonc1C(=O)N/N=C/c1ccc(-c2cccc([N+](=O)[O-])c2)o1 | 85.0 | 88.2 | 4.2 | 0.1
CC1CCN(C(=O)CN2c3cccc4cccc(c34)S2(=O)=O)CC1 | 96.0 | x | 2.3 | -0.8
O=c1nc2sc3ccccc3n2c(=O)n1-c1ccc(Cl)cc1 | 99.0 | 98.0 | 51.8* | 2.1
CN(C)c1nc(N)nc(CSc2nnnn2-c2ccccc2)n1 | 96.0 | 94.7 | 4.3 | -0.6
C/C=C/Cn1cccc(C(=O)Nc2ccc(OC)cc2)c1=O | 104.0 | 93.2 | 5.7 | 1.4
COc1ccc(OC)c(Nc2nc(-c3sc(NC(=O)CC(C)C)nc3C)cs2)c1 | 103.0 | 87.7 | 73.4* | 0.0
COc1ccc(NC(=O)C2CCN(S(=O)(=O)c3ccc(C)cc3)CC2)cc1OC | 74.0* | 106.0 | -0.5 | 1.2
O=C1CC(C(=O)NC2CCCCC2)C2(CCCCC2)O1 (stereo not given) | 97.0 | 84.1 | -0.5 | -0.4
Cc1nonc1OCC(C)(COc1nonc1C)NC(=O)c1ccccc1 | 101.0 | 95.6 | -0.1 | -0.4
COc1ccc(OC)c(NC(=O)CN2C(=O)NC3(CCOc4ccccc43)C2=O)c1 (stereo not given) | 93.0 | 120.4 | 13.3 | 0.7
O=C1[C@@H](Oc2ccccc2)[C@@H](c2ccncc2)N1c1ccncc1 | 101.0 | x | x | 2.9
COc1ccc(NC(=O)CC2SC(N3CCOCC3)=NC2=O)cc1OC (stereo not given) | 97.0 | x | -1.6 | 0.2
SMILES | ABCB6 inh 2 | STAT3 activator | AHR activator | GAA850 FXN act
Cc1ccccc1OCC(=O)Nc1cccc(Cl)c1C | 97.0 | x | -8.1 | 0.5
COc1cccc(/C=N/Nc2snc(SC)c2C#N)c1 | 107.0 | 109.3 | 48.7* | 1.6
O=C(Nc1ccc2c(c1)OCO2)c1cccc(S(=O)(=O)N2CCCC2)c1 | 88.0 | 99.0 | 107.1* | -2.2
CN(C)S(=O)(=O)c1cc(NC(=O)c2ccc(-n3ccnc3)c([N+](=O)[O-])c2)ccc1Cl | 89.0 | x | 53.1* | 0.2
COC(=O)Nc1nnc(/C=C/c2ccc(OC)cc2)s1 | 96.0 | 107.2 | 55.0* | 4.8
O=C(CSc1ncccn1)n1c2c(c3ccccc31)CCCC2 | 93.0 | 104.0 | 70.0* | 3.5
C[C@H](NC(=O)CCC1CCC(=O)N1)c1ccccc1 (stereo not given in full) | 99.0 | x | -1.9 | 0.5
COc1cccc(-c2nnc3n2N=C(c2cc(OC)ccc2OC)CS3)c1 | 103.0 | 104.9 | 59.0* | -0.2
O=C(c1nn2c(C(F)(F)F)cc(-c3cccs3)nc2c1Cl)N1CCCc2ccccc21 | 475.0 | 102.2 | 10.6 | 1.9
Cn1ncc(N)c1C(=O)Nc1cccc(C(F)(F)F)c1 | 90.0 | 93.4 | 46.4 | -0.6
COc1cc(/C=N/NC(=O)c2nnn(-c3nonc3N)c2C(C)C)ccc1OCc1ccc(F)cc1 | 98.0 | x | 0.6 | -4.5
COCCNC(=S)N/N=C(\C)c1ccc(OC)cc1 | 98.0 | 95.4 | 53.8* | 2.8
O=C(CCS(=O)(=O)Cc1ccc(Cl)cc1)NCCCN1CCN(c2ccccc2F)CC1 | 94.0 | 86.9 | -1.3 | -1.7
CCN1C(=O)[C@H]2[C@@H](c3ccc(C)cc3)N3C(=O)N(c4cccc(F)c4)C(=O)[C@@]3(C)[C@H]2C1=O | 99.0 | x | -0.2 | -1.5
COc1ccccc1NC(=O)Nc1sccc1-c1nc2ccccc2s1 | 122.0 | x | 32.7 | 0.2
CC(=O)c1c(C)[nH]c(C(=O)Nc2ccccc2Cl)c1C | 97.0 | x | 59.1* | 5.1
N#C/C(=C\c1ccc([N+](=O)[O-])o1)c1nc2ccccc2[nH]1 | x | 105.5 | 54.6* | x
NC(C(=O)O)C1ON=C(Cl)C1O (stereo not given) | 98.0 | x | x | -1.1
COc1ccc(/C=N/NC(=O)c2ccccc2OC)cc1COc1ccccc1[N+](=O)[O-] | 96.0 | x | 66.2* | 1.0
O=C(Nc1cccc(Cl)c1)Nc1sccc1-c1nc2ccccc2s1 | 105.0 | x | 48.7* | 1.4
Cc1[nH]n(-c2ccccc2)c(=O)c1N=Nc1ccc2c(c1)OCCO2 | 106.0 | 107.2 | 1.9 | 2.7
COc1ccc(OC)c(Nc2nc(-c3sc(NC(=O)C(C)(C)C)nc3C)cs2)c1 | 101.0 | 82.9 | 61.3* | 1.1
O=C1C=C(Nc2ccccc2C(=O)O)c2ccccc2C1=O | 103.0 | x | 51.7* | 0.8
O=C(N/N=C/c1cccnc1)c1cc(C2CC2)nc2ccccc12 | 100.0 | x | 48.1* | 0.9
O=C(NCc1ccc(Cl)cc1)C1CCN(C(=O)c2ccco2)CC1 | 100.0 | x | -2.0 | 3.1
SMILES | ABCB6 inh 2 | STAT3 activator | AHR activator | GAA850 FXN act
O=C(CC1C[C@H](C(=O)N2CCOCC2)[C@@]2(CCC3CCCC3)c3[nH]c4ccccc4c3CCN2C1=O)NCCCn1ccnc1 (stereo not given in full) | 88.0 | x | 2.5 | -3.1
Nc1cccn2c(-c3ccc(Cl)cc3)cnc12 | 129.0 | 114.1 | 70.2* | 5.9
Cc1cc(C)n(-c2cc(-c3ccccc3)nc(C)n2)n1 | 102.0 | 94.7 | 7.9 | -2.1
Cc1nc(NCc2ccco2)c2c(C)c(C)sc2n1 | 95.0 | 138.7* | -9.6 | -7.1
O=C(COc1ccc2c(c1)OCO2)Nc1nccs1 | 96.0 | x | 59.4* | 2.1
NS(=O)(=O)Oc1ccccc1 | 94.0 | x | -1.3 | -0.1
O=C(c1cnn2c(C(F)(F)F)cc(-c3ccccc3)nc12)N1CCCCC1c1cccnc1 (stereo not given) | 94.0 | 104.8 | 50.0* | 0.9
Cc1cc(NCCCn2ccnc2)n2nc(C)c(-c3ccccc3)c2n1 | 97.0 | 117.4 | 112.1* | -0.5
Cc1ccc(C(=O)NC(=S)Nc2ccccc2N2CCCC2)cc1[N+](=O)[O-] | 94.0 | 133.6* | 38.5 | 3.0
CC(C)(C)c1ccc(OCCC(=O)Nc2ccc(N3CCOCC3)cc2N2CCOCC2)cc1 | 90.0 | x | 2.0 | 2.6
